Measurements from different studies.
Compare with care: the assays were run in different laboratories. Converted amounts (≈) assume the structure as drawn.
Effect on: microbial growth

CCCCCCCCCC(=O)N[C@@H](Cc1c[nH]c2ccccc12)C(=O)N[C@H](CC(N)=O)C(=O)N[C@@H](CC(=O)O)C(=O)N[C@@H]1C(=O)NCC(=O)N[C@@H](CCCN)C(=O)N[C@@H](CC(=O)O)C(=O)N[C@H](C)C(=O)N[C@@H](CC(=O)O)C(=O)NCC(=O)N[C@H](CO)C(=O)N[C@@H]([C@H](C)CC(=O)O)C(=O)N[C@@H](CC(=O)c2ccccc2N)C(=O)O[C@@H]1C — MIC (Enterococcus faecium; broth dilution; drug-resistant strain): 0.25 mg/L (≈ 0.154 µM)
O=c1c2ccccc2nc(/C=C/c2ccc([N+](=O)[O-])cc2)n1-c1ccc(O)cc1 — MIC (Enterococcus faecium; broth dilution; NCTC7171): 64 mg/L (≈ 166 µM)
COC(=O)c1cc(-c2cccc(NC(=O)Nc3ccc(Cl)c(Cl)c3)c2)on1 — MIC (Mycobacteroides chelonae; broth dilution; ATCC35752; 48 h): > 64 mg/L
CCOC(=O)CON — MIC (Candida albicans; 28A): 32 mg/L (≈ 269 µM)
COC(=O)c1cc(-c2cccc(NC(=O)Nc3ccccc3)c2)on1 — MIC (Mycobacteroides chelonae; broth dilution; ATCC35752; 48 h): > 64 mg/L
O=c1c2ccccc2nc(CCc2ccccc2)n1-c1cccc(O)c1 — MIC (Enterococcus faecium; broth dilution; NCTC7171): > 128 mg/L
COC(=O)c1cc(-c2ccc(OC)c(NC(=O)Nc3ccc(Cl)c(Cl)c3)c2)on1 — MIC (Mycobacteroides chelonae; broth dilution; ATCC35752; 48 h): > 64 mg/L
CN[C@H](CC(C)C)C(=O)N[C@H]1C(=O)N[C@@H](CC(N)=O)C(=O)N[C@H]2C(=O)N[C@H]3C(=O)N[C@H](C(=O)N[C@H](C(=O)O)c4cc(O)cc(O)c4-c4cc3ccc4O)[C@H](O)c3ccc(c(Cl)c3)Oc3cc2cc(c3O[C@@H]2O[C@H](CO)[C@@H](O)[C@H](O)[C@H]2O[C@H]2C[C@](C)(N)[C@H](O)[C@H](C)O2)Oc2ccc(cc2Cl)[C@H]1O — MIC (Enterococcus faecium; ATCCBAA2317 VRE; drug-resistant strain): 250 mg/L (≈ 173 µM)
CCCCCC/C=C\CCCCCCCCCc1cc(O)cc(O)c1 — MIC (Enterococcus faecium; broth dilution; drug-resistant strain): 64 mg/L (≈ 185 µM)
C=C(NC(=O)C(=C)NC(=O)c1csc(C2=N[C@@H]3c4csc(n4)[C@H]4NC(=O)c5csc(n5)[C@H]([C@](C)(O)[C@@H](C)O)NC(=O)[C@H]5CSC(=N5)/C(=C/C)NC(=O)[C@H]([C@@H](C)O)NC(=O)c5csc(n5)[C@]3(CC2)NC(=O)[C@H](C)NC(=O)C(=C)NC(=O)[C@H](C)NC(=O)[C@H]([C@@H](C)CC)N[C@@H]2C=Cc3c([C@H](C)O)cc(nc3[C@H]2O)C(=O)O[C@@H]4C)n1)C(N)=O — MIC (Enterococcus faecium): 0.12 mg/L (≈ 0.0721 µM)
O=c1c2ccccc2nc(Cc2ccccc2)n1-c1cccc(O)c1 — MIC (Enterococcus faecium; broth dilution; NCTC7171): 128 mg/L (≈ 390 µM)
COC(=O)c1cc(-c2cccc(NC(=O)Nc3ccccc3C)c2)on1 — MIC (Mycobacteroides chelonae; broth dilution; ATCC35752; 48 h): > 64 mg/L
OC(Cn1cncn1)(Cn1cncn1)c1ccc(F)cc1F — MIC (Candida albicans; 28A): > 128 mg/L
O=c1c2cc(Br)ccc2nc(/C=C/c2ccc([N+](=O)[O-])cc2)n1-c1cccc(O)c1 — MIC (Enterococcus faecium; broth dilution; NCTC7171): > 128 mg/L
